Source: ChEMBL document CHEMBL4602675, “The Marine Natural Product Manzamine A Inhibits Cervical Cancer by Targeting the SIX1 Protein” (J Nat Prod, 2020)
Activity calls are given as the source filed them. The calls are words filed in the database; no cut-off is given here.

Legend:
[1] = system: Ca-Ski; test: Induction of apoptosis in human CaSki cells assessed as viable cells at 4 uM after 48 hrs by Annexin V-FITC/PI double staining based flow cytometric analysis (reference value: 81.6%); assay type: functional; details: read-out: Activity
[2] = system: Ca-Ski; test: Induction of apoptosis in human CaSki cells assessed as apoptotic cells at 4 uM after 48 hrs by Annexin V-FITC/PI double staining based flow cytometric analysis (reference value: […]); assay type: functional
[3] = Toxicity in po dosed rat; assay type: organism-based; details: in vivo
[4] = system: HeLa; test: Antiproliferative activity against human HeLa cells assessed as reduction in cell viability after 24 hrs by CellTiter-Glo assay; assay type: functional, cell-based
Procedure, shortened: (§1)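 ATP-based luminescent viability readout. Cells were grown in DMEM with 10% FBS, 2 mM L-glutamine and penicillin-streptomycin at 37 °C, 5% CO2. 2 × 10^4 cells/well were seeded, then exposed the next day to 0–40 μM for 24, 48 or 72 h. % viability = 100 × treated/control. IC50 was fitted from a sigmoid dose-response curve. Run at least three times in quadruplicate; mean ± SEM.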

[5] = system: C-33-A; test: Cell cycle arrest in human C33A cells assessed as accumulation at G2/M phase at 4 uM after 24 hrs by propidium iodide staining based flow cytometric analysis (reference value: 26.2%); assay type: functional
Procedure, shortened: (§2)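 Cells in DMEM/10% FBS at 37 °C, 5% CO2 were given 4 μM for 24, 48 or 72 h, with DMSO as control. After trypsinization they were fixed in chilled 70% ethanol on ice for 30 min, treated with RNase A (1 mg/mL) for 30 min at room temperature, and stained with PI (20 μg/mL). At least 10 000 events were read by flow cytometry to give sub-G1, G0/G1, S and G2/M fractions; mean ± SEM.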

[6] = system: Ca-Ski; test: Induction of apoptosis in human CaSki cells assessed as viable cells at 4 uM after 24 hrs by Annexin V-FITC/PI double staining based flow cytometric analysis (reference value: 84%); assay type: functional; details: read-out: Activity
[7] = system: C-33-A; test: Antiproliferative activity against human C33A cells assessed as reduction in cell viability after 24 hrs by CellTiter-Glo assay; assay type: functional, cell-based; procedure, shortened: as §1
[8] = system: HeLa; test: Cell cycle arrest in human HeLa cells assessed as accumulation at G0/G1 phase at 4 uM after 72 hrs by propidium iodide staining based flow cytometric analysis (reference value: 76.4%); assay type: functional; procedure, shortened: as §2
[9] = system: Ca-Ski; test: Antiproliferative activity against human CaSki cells assessed as reduction in cell viability after 24 hrs by CellTiter-Glo assay; assay type: functional, cell-based; procedure, shortened: as §1
[10] = system: Ca-Ski; test: Antiproliferative activity against human CaSki cells assessed as reduction in cell viability after 48 hrs by CellTiter-Glo assay; assay type: functional, cell-based; procedure, shortened: as §1
[11] = system: SiHa; test: Induction of apoptosis in human SiHa cells assessed as early apoptotic cells at 4 uM after 24 hrs by Annexin V-FITC/PI double staining based flow cytometric analysis (reference value: 5.4%); assay type: functional
[12] = system: SiHa; test: Induction of apoptosis in human SiHa cells assessed as viable cells at 4 uM after 24 hrs by Annexin V-FITC/PI double staining based flow cytometric analysis (reference value: 90.8%); assay type: functional; details: read-out: Activity
[13] = target: Protein E6 (human papillomavirus 18) (UniProt P06463); test: Inhibition of Human papillomavirus type18 derived E6 in human HeLa cells assessed as increase in p21 protein expression at 2 to 4 uM after 48 hrs by Western blot analysis; assay type: cell-based
Procedure, shortened: (§3)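 Cells were seeded at 1 × 10^6 per 100 mm dish and treated next day with 2 or 4 μM for 48 h. They were trypsinised, PBS-washed and lysed in RIPA with protease inhibitors. Equal protein was run on SDS-PAGE and transferred to PVDF. Primary antibodies were used at 1:500, with BSA 3% for blocking and antibodies for CK2α, Rb and pRb, otherwise 5% milk in TBST. HRP secondary at 1:2000, chemiluminescence detection.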

[14] = system: Ca-Ski; test: Cell cycle arrest in human CaSki cells assessed as accumulation at G0/G1 phase at 4 uM after 48 hrs by propidium iodide staining based flow cytometric analysis (reference value: 54.1%); assay type: functional; procedure, shortened: as §2
[15] = target: Protein E6 (Human papillomavirus 16) (UniProt P03126); test: Inhibition of Human papillomavirus type16 derived E6 in human SiHa cells assessed as increase in p53 protein expression at 2 to 4 uM after 48 hrs by Western blot analysis; assay type: cell-based; procedure, shortened: as §3
[16] = system: SiHa; test: Cell cycle arrest in human SiHa cells assessed as accumulation at G2/M phase at 4 uM after 24 hrs by propidium iodide staining based flow cytometric analysis (reference value: 17%); assay type: functional; procedure, shortened: as §2
[17] = target: Casein kinase II subunit alpha (Homo sapiens) (UniProt P68400); test: Inhibition of CK2alpha in human CaSki cells at 2 to 4 uM after 48 hrs by Western blot analysis; assay type: cell-based; details: Ca-Ski; procedure, shortened: as §3
[18] = system: Ca-Ski; test: Effect on total-Rb in human CaSki cells assessed decrease in Rb protein level at 2 to 4 uM after 48 hrs by Western blot analysis; assay type: ADME, cell-based; procedure, shortened: as §3
[19] = system: C-33-A; test: Antiproliferative activity against human C33A cells assessed as reduction in cell viability after 72 hrs by CellTiter-Glo assay; assay type: functional, cell-based; procedure, shortened: as §1
[20] = system: HeLa; test: Cell cycle arrest in human HeLa cells assessed as accumulation at G0/G1 phase at 4 uM after 24 hrs by propidium iodide staining based flow cytometric analysis (reference value: 69.4%); assay type: functional; procedure, shortened: as §2
[21] = system: Ca-Ski; test: Induction of apoptosis in human CaSki cells assessed as late apoptotic cells at 4 uM after 48 hrs by Annexin V-FITC/PI double staining based flow cytometric analysis (reference value: 9.1%); assay type: functional
[22] = target: Protein E6 (Human papillomavirus 16) (UniProt P03126); test: Inhibition of Human papillomavirus type16 derived E6 in human CaSki cells assessed as increase in p21 protein expression at 2 to 4 uM after 48 hrs by Western blot analysis; assay type: cell-based; details: Ca-Ski; procedure, shortened: as §3
[23] = system: Ca-Ski; test: Cell cycle arrest in human CaSki cells assessed as accumulation at G0/G1 phase at 4 uM after 24 hrs by propidium iodide staining based flow cytometric analysis (reference value: 56%); assay type: functional; procedure, shortened: as §2
[24] = system: C-33-A; test: Cell cycle arrest in human C33A cells assessed as accumulation at Sub G1 phase at 4 uM after 48 hrs by propidium iodide staining based flow cytometric analysis (reference value: 0.8%); assay type: functional; procedure, shortened: as §2
[25] = system: C-33-A; test: Cell cycle arrest in human C33A cells assessed as accumulation at G0/G1 phase at 4 uM after 72 hrs by propidium iodide staining based flow cytometric analysis (reference value: 60%); assay type: functional; procedure, shortened: as §2
[26] = system: Ca-Ski; test: Cell cycle arrest in human CaSki cells assessed as increase in accumulation at G0/G1 phase at 4 uM incubated for 48 hrs by propidium iodide staining based flow cytometric analysis; assay type: functional; procedure, shortened: as §2
[27] = system: C-33-A; test: Cell cycle arrest in human C33A cells assessed as accumulation at Sub G1 phase at 4 uM after 72 hrs by propidium iodide staining based flow cytometric analysis (reference value: 0.7%); assay type: functional; procedure, shortened: as §2
[28] = system: C-33-A; test: Cell cycle arrest in human C33A cells assessed as accumulation at Sub G1 phase at 4 uM after 24 hrs by propidium iodide staining based flow cytometric analysis (reference value: 0.7%); assay type: functional; procedure, shortened: as §2
[29] = target: Protein E6 (Human papillomavirus 16) (UniProt P03126); test: Inhibition of Human papillomavirus type16 derived E6 in human SiHa cells assessed as increase in p21 protein expression at 2 to 4 uM after 48 hrs by Western blot analysis; assay type: cell-based; procedure, shortened: as §3

Chain of Protein E6 (Human papillomavirus 16) (P03126 whole entry): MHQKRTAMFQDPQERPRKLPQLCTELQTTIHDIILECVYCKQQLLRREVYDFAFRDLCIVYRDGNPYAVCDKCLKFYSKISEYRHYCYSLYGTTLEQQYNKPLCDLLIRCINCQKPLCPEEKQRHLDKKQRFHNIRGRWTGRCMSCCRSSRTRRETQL
Chain of Protein E6 (human papillomavirus 18) (P06463 whole entry): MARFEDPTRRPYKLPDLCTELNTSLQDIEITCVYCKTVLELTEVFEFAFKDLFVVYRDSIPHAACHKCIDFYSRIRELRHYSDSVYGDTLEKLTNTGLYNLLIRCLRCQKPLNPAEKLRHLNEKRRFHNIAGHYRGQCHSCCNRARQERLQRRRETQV
Chain of Casein kinase II subunit alpha (Homo sapiens) (P68400 whole entry, looked up): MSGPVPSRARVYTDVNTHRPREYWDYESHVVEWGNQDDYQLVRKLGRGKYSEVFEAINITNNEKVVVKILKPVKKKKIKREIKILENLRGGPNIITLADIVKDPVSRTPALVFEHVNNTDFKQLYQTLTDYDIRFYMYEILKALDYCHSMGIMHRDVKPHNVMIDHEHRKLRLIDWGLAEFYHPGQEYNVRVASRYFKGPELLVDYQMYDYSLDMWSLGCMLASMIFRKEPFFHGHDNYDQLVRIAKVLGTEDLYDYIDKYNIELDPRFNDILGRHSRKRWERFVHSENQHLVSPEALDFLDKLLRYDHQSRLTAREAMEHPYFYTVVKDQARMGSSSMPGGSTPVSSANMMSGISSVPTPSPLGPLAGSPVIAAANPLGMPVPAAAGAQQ

SMILES: O[C@]12C=C(c3nccc4c3[nH]c3ccccc34)[C@@H]3CCN(CCCC/C=C\CC1)C[C@@]31C[C@@H]3/C=C\CCCCN3[C@H]12 [MANZAMINE A]
- viability at 4 µM [1]: 76.9%
- Activity [2]: 23.2%
- LD50 [3]: 200 to 300 mg/kg
- IC50 [4]: 11.8 µM
- Activity [5]: 24.6%
- viability at 4 µM [6]: 81.4%
- IC50 [7]: 5.2 µM
- Activity [8]: 49.1%
- IC50 [9]: 33.6 µM
- IC50 [10]: 19.9 µM
- Activity [11]: 13.7%
- viability at 4 µM [12]: 82.5%
- inhibition [13]: inactive
- Activity [14]: 82.4%
- inhibition [15]: Active
- Activity [16]: 9.2%
- inhibition [17]: Active
- Activity [18]: Toxic
- IC50 [19]: 1.6 µM
- Activity [20]: 74.7%
- Activity [21]: 7.8%
- inhibition [22]: Active
- Activity [23]: 77.6%
- Activity [24]: 19.2%
- Activity [25]: 34.2%
- fold change (FC) [26]: 1.5
- Activity [27]: 31.3%
- Activity [28]: 1.8%
- inhibition [29]: Active
